Screening data: PubChem, several laboratories
Shown are actives, neighbours in structure and some others; about 3.5% of the full set was active somewhere.
APP 5'UTR act – activators of APP 5'UTR luciferase reporter, primary screen, SH-SY5Y cells; SH-SY5Y APP 5'UTR luciferase reporter, luminescence; zero percent = DMSO vehicle wells; activation, % at 2 µM; hit rate 1% among 190,000;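 active = activation above a set limit, based on mean plus 3 SD of controls, cut at about 140% in these data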
Pf gamet viab – late stage P. falciparum gametocyte viability inhibitors, primary screen, ATP luminescence, HTS; P. falciparum stage V gametocytes, 24 h; AID 743093, 2013; inhibition, % at 10.9 µM; hit rate 0.065% among 150,000;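 active = inhibition above the mean plus 3 SD of compounds within the control limits, set per campaign, cut at about 38% in these data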;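 also: 0% = DMSO wells and 100% = medium only without gametocytes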
STAT1 act – STAT1 signaling activators, primary screen, cell-based, HTS, luciferase reporter; NIH 3T3 STAT1-luciferase reporter, IFN-gamma, luminescence; 100% = IFN-gamma alone, no compound; activation (% of control), % at 5.5 µM; hit rate 2.6% among 200,000; AID 932, 2007;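 active = activation above the screen-wide mean activation plus 3 SD, cut at about 130% in these data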;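 also: raw ratio to IFN-gamma control signal so 100% means no change and 0% no light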
NF-kB neuron act – activators of NF-kB expression in neurons, primary screen, cell-based, HTS; human neuronal cells, NF-kB reporter expression; active compounds read high; fold change at 12.5 µM; hit rate 1.6% among 190,000; AID 1239, 2008; in the data active = fold change above about 3.3
FLuc inh counter – firefly luciferase enzyme inhibitors, primary screen, artefact control for luciferase-based inhibitor screens, biochemical, luminescence, ATPLite; hit rate 1.5% among 200,000; Luciferin 4-monooxygenase (Photinus pyralis), P08659; 10 min; inhibition, % at 10 µM; AID 1006, 2008;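 active = inhibition above about 50% when tested at 10 µM, limit read from the data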
Target sequence (P08659 whole entry, looked up): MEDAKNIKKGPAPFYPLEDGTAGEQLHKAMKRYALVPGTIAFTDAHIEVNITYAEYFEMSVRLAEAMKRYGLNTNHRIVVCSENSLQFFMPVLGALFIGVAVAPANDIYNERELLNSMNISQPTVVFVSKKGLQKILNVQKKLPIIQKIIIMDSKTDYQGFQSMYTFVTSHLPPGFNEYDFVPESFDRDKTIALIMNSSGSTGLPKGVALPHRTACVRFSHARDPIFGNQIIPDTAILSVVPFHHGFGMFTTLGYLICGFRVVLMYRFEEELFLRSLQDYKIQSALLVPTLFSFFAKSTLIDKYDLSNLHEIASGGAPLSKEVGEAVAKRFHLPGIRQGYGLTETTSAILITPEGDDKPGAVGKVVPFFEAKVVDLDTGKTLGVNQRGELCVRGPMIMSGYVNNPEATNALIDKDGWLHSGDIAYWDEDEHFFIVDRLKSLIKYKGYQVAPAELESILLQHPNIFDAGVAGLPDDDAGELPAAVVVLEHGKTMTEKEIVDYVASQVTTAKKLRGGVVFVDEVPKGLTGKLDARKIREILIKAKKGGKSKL
FLuc stim CS – FLuc activators, initial screening, artefact control for FLuc-dependent activation tests, biochemical, ATPlite luminescence; ATPlite luciferase biochemical, 10 min; 0 = ATP-free wells, 1 = DMSO control; activation factor at 10 µM; 200,000 tested, under 10 active;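 active = luciferase activation factor, scaled between plate controls, of at least 2 with compound at 10 µM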
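Material: Luciferase/luciferin reagent mix | Doses: Test compounds dosed from 2 mM stocks in 100% DMSO | Timing: 10 min incubation after luciferase reagent addition, room temperature | Measured by: Luminescence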
STAT1 act conf – STAT1 signaling activators, confirmation, cell-based, HTS, luciferase reporter; shares compounds with STAT1 act; hit rate 97% among 1,200; activation (% of control), % at 5.7 µM; NIH 3T3 STAT1-luciferase reporter, IFN-gamma potentiation, luminescence; 100% = IFN-gamma EC80 alone, no compound;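 active = activation above a set limit carried over from the earlier primary STAT1 screen, cut at about 140% in these data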;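 also: simple ratio to median IFN-gamma plus DMSO wells so 0% means no light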
NFkB act – NF-kB reporter activators, TNF-alpha stimulated, counter-screen for STAT1 activator project, cell-based, HEK293T, luciferase luminescence | shares compounds with STAT1 act | 100% = TNF-alpha with vehicle only | activation (% of control), % at 5.7 µM | hit rate 43% among 1,200 | AID 1306, 2008;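 active = activation above the mean of solvent-only control wells plus 3 SD, set per campaign, cut at about 130% in these data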;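 also: TNF-alpha given at a submaximal dose yielding about 80% of full reporter signal; values are well signal over median control so 100% means no change and 0% no light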
STAT3 act STAT1c – STAT3 reporter activation by STAT1 hits, confirmation, counter-screen for STAT1 activator project, U3A cells, luciferase, luminescence | IL-6; cells lack STAT1; 100 = IL-6 alone, no compound effect | shares compounds with STAT1 act | AID 1316, 2008 | hit rate 46% among 1,200 | activation (% of control), % at 5.7 µM;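 active = activation above the solvent-only control well mean plus 3 SD, set per plate batch, cut at about 110% in these data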;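 also: 0% = no luminescence and 100% = median IL-6 plus DMSO wells; higher means more STAT3 reporter activation so hits are non-selective activators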
Active calls of the source: *.

Screening Cc1nnc(SCC(=O)Nc2cc(-c3cc(C)c(C)cc3C)nn2-c2ccccc2)s1 returned APP 5'UTR act -6, STAT1 act 92, NF-kB neuron act 0.89, FLuc inh counter -6 and FLuc stim CS 1.1.
`CC(=O)Nc1nc(C)c(-c2csc(Nc3ccccn3)n2)s1` gave APP 5'UTR act 102, Pf gamet viab -6, STAT1 act 191*, NF-kB neuron act 1.7, FLuc inh counter 0, FLuc stim CS 1, STAT1 act conf 221*, NFkB act 142* and STAT3 act STAT1c 120*.
CC(=O)N1CCN(c2ccc(NC(=O)c3ccc4c(c3)OCCO4)cc2)CC1 was read as APP 5'UTR act -1, Pf gamet viab 4, STAT1 act 94, NF-kB neuron act 1.5, FLuc inh counter 6 and FLuc stim CS 0.9.
`Nc1ccc(Nc2nc(-c3cccs3)cs2)cc1` gave APP 5'UTR act 311*, Pf gamet viab 8, STAT1 act 160*, NF-kB neuron act 1.7, FLuc inh counter 90*, FLuc stim CS 0.1, STAT1 act conf 168*, NFkB act 142* and STAT3 act STAT1c 102.
`CCSc1ncc(/C=N/Nc2ccc([N+](=O)[O-])cc2)n1C` gave APP 5'UTR act 90, Pf gamet viab 17, STAT1 act 162*, NF-kB neuron act 1.8, FLuc inh counter -2, FLuc stim CS 1, STAT1 act conf 196*, NFkB act 149* and STAT3 act STAT1c 102.
Cc1cccnc1Nc1nc(-c2ccccn2)cs1 was read as APP 5'UTR act -93, STAT1 act 256*, NF-kB neuron act 7.5*, FLuc inh counter 44, FLuc stim CS 0.6, STAT1 act conf 261*, NFkB act 168* and STAT3 act STAT1c 109.
For CCOc1ccc(-c2noc(-c3cccnc3)n2)cc1OC the results were APP 5'UTR act 4, STAT1 act 127, NF-kB neuron act 1.1, FLuc inh counter 15 and FLuc stim CS 0.8.
Screening CCOC(=O)/C(C#N)=C\c1cc(C)n(-c2ccccc2)c1C returned APP 5'UTR act 136*, STAT1 act 165*, NF-kB neuron act 0.62, FLuc inh counter 76*, FLuc stim CS 0.2, STAT1 act conf 238*, NFkB act 113 and STAT3 act STAT1c 115*.
Cc1ccc(C(=O)Cn2c(=N)n(N)c3ccccc32)cc1 was read as Pf gamet viab -7.
O=C(/C=C/c1ccccc1)Nc1ccc(Cl)cn1 was read as APP 5'UTR act 80, STAT1 act 156*, NF-kB neuron act 3.2, FLuc inh counter 22, FLuc stim CS 0.8, STAT1 act conf 208*, NFkB act 121 and STAT3 act STAT1c 95.
Screening O=C(CSc1nnc2ccccn12)NCc1ccc2c(c1)OCO2 returned APP 5'UTR act 1, STAT1 act 99, NF-kB neuron act 0.98, FLuc inh counter -2 and FLuc stim CS 1.
